Test results reported in ChEMBL document CHEMBL1143703, “Linear TMC-95-based proteasome inhibitors” (J Med Chem, 2007).
Activity calls are given as the source filed them. No cut-off for these calls is given here. Residues, ends and D or L forms follow the SMILES beside them. *: point of attachment. Boc = CC(C)(C)OC(=O)*; NHBn = c1ccc(CN*)cc1; NHPh = c1ccc(N*)cc1; Bn = c1ccc(C*)cc1

Key:
Oryctolagus cuniculus [1] = species: Oryctolagus cuniculus; test: Activation of chymotrypsin-like activity of rabbit reticulocyte 20S proteasome relative to control
Oryctolagus cuniculus [2] = species: Oryctolagus cuniculus; test: Inhibition of post acid activity of rabbit reticulocyte 20S proteasome at 100 uM
[3] = Inhibition of post acid activity of rabbit reticulocyte 20S proteasome; design: species or system Oryctolagus cuniculus
Oryctolagus cuniculus [4] = species: Oryctolagus cuniculus; test: Activation of trypsin-like activity of rabbit reticulocyte 20S proteasome relative to control
Outline: (§1)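 Trypsin-like site: proteasome exposed to 0.1-100 µM compound, fluorogenic substrate hydrolysis read 1 h at 37 °C in pH 7.5 20 mM Tris, 1 mM DTT, 10% glycerol without SDS; 3% DMSO final. Initial rates relative to untreated control: >100% expressed as activation factor, <100% as inhibition; Ki via Vi/V0 = 1/(1+[I]/Ki(app)) or IC50 = Ki(1+[S]/Km).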

HeLa [5] = test: Cytotoxicity against human HeLa cells at 50 uM after 48 hrs by MTT assay; format: functional, cell-based
Outline: (§2)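 5 × 10^3 cells grown in triplicate 48 h with or without 50 µM inhibitor. Media: DMEM for HeLa and T-47D; MEM for HEK-293, HuH7 and Hep G2; McCoy for HCT-116; each with 10% FBS, 5% CO2. Survival read by MTT metabolism at 37 °C, relative to DMSO-only control.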

HeLa [6] = test: Cytotoxicity against human HeLa cells by MTT assay; format: functional, cell-based
Oryctolagus cuniculus [7] = species: Oryctolagus cuniculus; test: Inhibition of trypsin-like activity of rabbit reticulocyte 20S proteasome at 100 uM; outline: as §1
HCT-116 = test: Growth inhibition of human HCT116 cells at 50 uM after 48 hrs by MTT assay; format: functional, cell-based; outline: as §2
HepG2 = test: Growth inhibition of human HepG2 cells at 50 uM after 48 hrs by MTT assay; format: functional, cell-based; outline: as §2
[8] = Inhibition of chymotrypsin-like activity of rabbit reticulocyte 20S proteasome; design: species or system Oryctolagus cuniculus
T47D = test: Growth inhibition of human T47D cells at 50 uM after 48 hrs by MTT assay; format: functional, cell-based; outline: as §2
HEK293 = test: Cytotoxicity against human HEK293 cells at 50 uM after 48 hrs by MTT assay; format: functional, cell-based; outline: as §2
Huh-7 = test: Growth inhibition of human HuH7 cells at 50 uM after 48 hrs by MTT assay; format: functional, cell-based; outline: as §2
[9] = Inhibition of trypsin-like activity of rabbit reticulocyte 20S proteasome; design: species or system Oryctolagus cuniculus; outline: as §1
[10] = Stability in RPMI medium in presence of 20% fetal calf serum; format: ADME; settings: cattle, RPMI medium with 20% fetal calf serum
Outline: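 Compound incubated up to 2 days at 37 °C in RPMI with 20% fetal calf serum. Stopped with ethanol, centrifuged at 4 °C, supernatant analysed by RP-HPLC. Half-life from linear least-squares fit of log[I] versus time, at least five points.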

Oryctolagus cuniculus [11] = species: Oryctolagus cuniculus; test: Inhibition of chymotrypsin-like activity of rabbit reticulocyte 20S proteasome at 100 uM

| Fold change (Oryctolagus cuniculus [1]) | inhibition (Oryctolagus cuniculus [2]) [%] | Ki [3] [µM] | Fold change (Oryctolagus cuniculus [4]) | Ki [8] [µM] | Structure (SMILES) | further results |
| --- | --- | --- | --- | --- | --- | --- |
| 1.5 | < 20 | > 100 | 3.2 |  | C[C@H](NC(=O)[C@H](Cc1ccc(OCc2ccccc2)cc1)NC(=O)OC(C)(C)C)C(=O)N[C@@H](Cc1c[nH]c2ccccc12)C(=O)NCCCCNC(=O)OC(C)(C)C |  |
| 1.6 | < 20 | > 100 | 1.9 |  | CC(C)(C)OC(=O)NCCCCNC(=O)[C@H](Cc1c[nH]c2ccccc12)NC(=O)[C@H](CCCCNC(=O)OC(C)(C)C)NC(=O)[C@H](Cc1ccc(OCc2ccccc2)cc1)NC(=O)OC(C)(C)C |  |
|  |  | 1 |  | 65.7 | C[C@H](NC(=O)[C@H](Cc1ccc(OCc2ccccc2)cc1)NC(=O)OC(C)(C)C)C(=O)N[C@@H](Cc1c[nH]c2ccccc12)C(=O)Nc1ccc(O)cc1 | Activity (HeLa [5]): Active; IC50 (HeLa [6]): 15 µM; inhibition (Oryctolagus cuniculus [7]): < 20%; Activity (HCT-116): Active; Activity (HepG2): inactive; Activity (T47D): Active; Activity (HEK293): Active; Activity (Huh-7): Active; Ki [9]: > 100 µM |
| 1.4 | < 20 | > 100 | 1.6 |  | C[C@H](NC(=O)[C@H](Cc1ccc(OCc2ccccc2)cc1)NC(=O)OC(C)(C)C)C(=O)N[C@@H](Cc1c[nH]c2ccccc12)C(=O)Nc1ccccc1 (Boc-Tyr(Bn)-Ala-Trp-NHPh) |  |
| 1.3 | < 20 | > 100 | 1.9 |  | CC(C)C[C@H](NC(=O)[C@H](Cc1ccc(OCc2ccccc2)cc1)NC(=O)OC(C)(C)C)C(=O)N[C@@H](Cc1c[nH]c2ccccc12)C(=O)NCc1ccccc1 (Boc-Tyr(Bn)-Leu-Trp-NHBn) |  |
|  |  | 2.8 |  | 1.6 | C[C@H](NC(=O)[C@H](Cc1ccc(OCc2ccccc2)c(I)c1)NC(=O)OC(C)(C)C)C(=O)N[C@@H](Cc1c[nH]c2c(Br)cccc12)C(=O)O | Ki [9]: 3 µM; half-life [10]: 37 h |
|  | < 20 | > 100 |  | > 100 | CC(C)(C)OC(=O)N[C@@H](Cc1ccc(OCc2ccccc2)cc1)C(=O)N[C@@H](CCCN(C(=N)NC(=O)OCc1ccccc1)C(=O)OCc1ccccc1)C(=O)N[C@@H](Cc1c[nH]c2ccccc12)C(=O)Nc1ccc(O)cc1 | inhibition (Oryctolagus cuniculus [11]): < 20%; inhibition (Oryctolagus cuniculus [7]): < 20%; Ki [9]: > 100 µM |
| 1.5 | < 20 | > 100 | 1.6 |  | CC(C)(C)OC(=O)N[C@@H](Cc1ccc(OCc2ccccc2)cc1)C(=O)N[C@@H](CC(N)=O)C(=O)N[C@@H](Cc1c[nH]c2ccccc12)C(=O)Nc1ccccc1 (Boc-Tyr(Bn)-Asn-Trp-NHPh) |  |
|  |  | 84.2 | 2.2 | 59.3 | CC(C)(C)OC(=O)N[C@@H](Cc1ccc(OCc2ccccc2)cc1)C(=O)N[C@@H](CC(N)=O)C(=O)N[C@@H](Cc1c[nH]c2ccccc12)C(=O)NCc1ccccc1 (Boc-Tyr(Bn)-Asn-Trp-NHBn) | half-life [10]: 6.5 h |
| 1.3 | < 20 | > 100 | 1.8 |  | CC(C)(C)OC(=O)NCCCC[C@H](NC(=O)[C@H](Cc1ccc(OCc2ccccc2)cc1)NC(=O)OC(C)(C)C)C(=O)N[C@@H](Cc1c[nH]c2ccccc12)C(=O)NCc1ccccc1 (Boc-Tyr(Bn)-Lys(Boc)-Trp-NHBn) |  |
| 1.6 | < 20 | > 100 | 2.2 |  | CC(C)(C)OC(=O)NCCCCNC(=O)[C@H](Cc1c[nH]c2ccccc12)NC(=O)[C@H](CC(N)=O)NC(=O)[C@H](Cc1ccc(OCc2ccccc2)cc1)NC(=O)OC(C)(C)C |  |
